Laboratory results: article PMC6863055 (Dalton transactions (Cambridge, England : 2003), 2019)
Where two headings read alike, the source gives them in different places. Marks after values point to notes of the source that are not given here. Blank lines part the entries; values can stand above or below the compound they belong to.

Experiments:
[1] = ref [51], [52]; cited from earlier work
[2] = Protonation constants by pH-potentiometric titration; format: physicochemical
Procedure, shortened: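 Test compound (2.28 mM) titrated directly with standardized NaOH over pH 1.80–12.00. Samples were 6.00 mL, thermostatted at 25 °C, held at 0.15 M NaCl, stirred under N2. The electrode was calibrated with KH-phthalate (pH 4.005) and borax (pH 9.177) buffers. [H+] was obtained by the Irving method (pKw 13.820). Protonation constants come from fitting the pH-potentiometric data.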

[3] = Formation constants with Mg2+; format: binding; conditions: Mg^2+; I=0.15 M NaCl, T=298 K
Procedure, shortened: (§1)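 Complexes were studied by direct pH-potentiometric titration at 1:1 and 2:1 metal-to-ligand ratios, with 150–200 data pairs and 1 min equilibration per point. With metal in excess, titration continued until precipitate appeared (pH 7–9). Samples were at 25 °C, 0.15 M NaCl, under N2, with a calibrated electrode and [H+] corrected by the Irving method.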

[4] = Cu^2+, cited from earlier work; for log β [ML]/[M][L]: I=0.5 M, NaNO3, ref [57]
[5] = Zn^2+, cited from earlier work
[6] = Formation constants with Ca2+; format: binding; conditions: Ca^2+; I=0.15 M NaCl, T=298 K
Procedure, shortened: as §1

[7] = Formation constants with Cu2+; format: binding; conditions: Cu^2+, I=0.15 M NaCl, T=298 K
[8] = Formation constants with Zn2+; format: binding; conditions: Zn^2+; I=0.15 M NaCl, T=298 K
Procedure, shortened: as §1

[9] = Metabolic stability in mouse liver microsomes; format: in vitro ADME; conditions: murine liver microsomes
Procedure, shortened: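 Male ICR/CD-1 mouse liver microsomes (0.25 mg) in 50 mM Tris pH 7.5 with test compound at 2 µM final (DMSO stock). Incubated at 37 °C with shaking and an NADPH-regenerating system (NADP, glucose-6-phosphate, G6P dehydrogenase). Time points were quenched with acetonitrile, 0.2% formic acid and tolbutamide internal standard; the T0 sample was quenched before compound or cofactors were added. Parent was measured by LC-MS/MS (223.1→180.1). Half-life = 0.693/slope of ln % remaining versus time.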

[10] = Metabolic stability in mouse hepatocytes; format: in vitro ADME
Procedure, shortened: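 Murine hepatocytes (1×10^6/mL) incubated with test compound (2 µM final, DMSO stock) for 0–240 min at 37 °C, 5% CO2. Reactions were quenched with two volumes of acetonitrile containing 0.15% formic acid and tolbutamide internal standard, then analysed by LC-MS/MS. % remaining is relative to T0. Half-life = 0.693/slope of ln % remaining versus time; CLint was taken from the slope of ln peak-area ratio versus time.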

FRDA cells = conditions: at 125 nM; toxicity induced by BSO in FRDA cells; ref [5]; cited from earlier work
[11] = I=0.15 M, NaClO4; ref [45]; cited from earlier work
[12] = Mg^2+; I=0.5 M, KNO3; ref [53]; cited from earlier work
[13] = Ca^2+, I=0.1 M, NaNO3, ref [54], cited from earlier work

Structure (SMILES): Oc1cccnc1 [3-pyridol]
acidity constant of aromatic -OH functionality [1]: 8.72

Structure (SMILES): Oc1ccncc1 [4-pyridol]
acidity constant of aromatic -OH functionality [1]: 11.09

log K1^H (protonation constant) ([2]; I=0.15 M NaCl, T=298 K): 11.37 (1) | log K2^H (protonation constant) ([2]; I=0.15 M NaCl, T=298 K): 8.22(5) | ∑ log KN-donors ([2]; I=0.15 M NaCl, T=298 K): 21.20 | log K3^H (protonation constant) ([2]; I=0.15 M NaCl, T=298 K, for L2 and L3 the pyridol -OH): 1.61(5)
Structure (SMILES): c1cc2nc(c1)CNCCNCCNC2 [L1, 3,6,9,15-tetraazabicyclo[9.3.1]penta-deca-1(15),11,13-triene]
log β [ML]/[M][L] [3]: 4.04(2) | log β [ML]/[M][L][OH^−] ([4]; previously described by others, ref [47], [57], [58], [62]): 7.48^c | log β [ML]/[M][L] ([5]; I=0.5 M, KNO3, ref [47]): 14.40^f | log β [ML]/[M][L][OH^−] ([5]; I=0.5 M, KNO3, ref [47]): 8.50^f

isoelectric point (pI) [2]: 10.31 | log K1^H (protonation constant) ([2]; I=0.15 M NaCl, T=298 K): 11.56(3) | log K2^H (protonation constant) ([2]; I=0.15 M NaCl, T=298 K): 9.05(5) | log K4^H (protonation constant) ([2]; I=0.15 M NaCl, T=298 K): 1.68(5) | ∑ log KN-donors ([2]; I=0.15 M NaCl, T=298 K): 22.29 | fraction of [H2(L2)]^+ species in solution ([2]; at biological pH): 97% | % of molecule retained at termination of the experiment ([9]; NADPH regenerating system, 2 µM): 65% | in vitro half-life ([9]; NADPH regenerating system, 2 µM, substrate depletion): greater than 120 min | clearance classification ([9]; Phase I): low-moderate clearance | calculated Clint ([10]; murine hepatocytes): < 0.02 µL/min/million cells | clearance classification ([10]; murine hepatocytes): low clearance | half-life ([10]; murine hepatocytes 1×10^6/mL, 2 µM, 0–240 min): greater than 240 min | % depleted over the time course of the experiment ([10]; murine hepatocytes, 0–240 min): 2–9%
Structure (SMILES): Oc1cc2nc(c1)CNCCNCCNC2 [L2, 3,6,9,15-tetraazabicyclo[9.3.1]penta-deca-1(15),11,13-trien-13-ol]
log β [MHL]/[M][L][H^+] [3]: 13.53(2) | log β [ML]/[M][L] [3]: 4.96(1) | log β [MHL]/[M][L][H^+] [6]: 13.66(5) | log β [MHL]/[M][L][H^+] [7]: 25.79(3) | log β [ML]/[M][L] [7]: 19.16(11) | log β [ML]/[M][L][OH^−] [7]: 8.55(13) | log β [MH2L]/[M][L][H^+]^2 ([7]; determined by direct UV-vis titration): 28.38(5)^a | log β [MH2L]/[M][L][H^+]^2 [8]: 25.72(7) | log β [MHL]/[M][L][H^+] [8]: 23.02(3) | log β [ML]/[M][L] [8]: 17.18(7) | log β [ML]/[M][L][OH^−] [8]: 8.92(9) | quenching of radical based toxicity (FRDA cells): 100%

Structure (SMILES): C1CNCCNCCNCCN1 [cyclen]
log K1^H (protonation constant) [11]: 10.66 | log K2^H (protonation constant) [11]: 9.69 | log K3^H (protonation constant) [11]: 1.41 | ∑ log KN-donors [11]: 21.76 | log β [ML]/[M][L] [12]: 2.25^a | log β [ML]/[M][L] [13]: 3.12 | log β [ML]/[M][L] ([13]; listed as Cyclen): 3.12^b | log β [ML]/[M][L] [4]: 23.3 | log β [ML]/[M][L] ([4]; listed as Cyclen): 23.3^d | log β [ML]/[M][L] ([5]; ref [58]): 16.2^e
